Compounds with a hit are over-represented: about 1.4% of the library has one in this group of screens.
CASP6 VEID inh – human caspase-6 inhibitors, primary screen, biochemical, VEID-R110 fluorescence, single point, set 2. purified caspase-6, Z-VEID-R110 cleavage fluorescence. inhibition, % at 12.5 µM. 350,000 compounds, 0.53% hits;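 active means mean inhibition across replicates at least about 35%, with every replicate also reaching that limit, limit read from the data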;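 further: 0% = median of neutral control wells and 100% = no fluorescence left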
Target sequence (P55212 24-179 limits assumed): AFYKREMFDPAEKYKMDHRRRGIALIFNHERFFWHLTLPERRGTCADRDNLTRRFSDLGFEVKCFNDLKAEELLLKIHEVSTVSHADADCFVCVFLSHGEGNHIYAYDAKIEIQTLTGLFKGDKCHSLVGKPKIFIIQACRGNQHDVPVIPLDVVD
Target sequence (P55212 194-293 limits assumed): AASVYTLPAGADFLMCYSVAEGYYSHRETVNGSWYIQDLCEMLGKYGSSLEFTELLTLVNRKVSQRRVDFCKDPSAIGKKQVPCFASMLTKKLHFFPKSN
Vif inh – HIV Vif self-association inhibitors, primary screen, imaging, HEK293T, single point | HEK293T cells, Vif self-association by quenched fluorescence, 24 h | inhibition, % at 7.49 µM | 340,000 compounds, 0.35% hits | AID 602346, 2012; in the data active means inhibition above about 50%, passing the limit was not always enough
T cell HTS – modulators of CD8 T cell-vesicle binding, primary screen, mouse 2C CD8+ T cells, flow cytometry; 2C CD8+ T cell-vesicle binding; hits give low values; response (vesicle binding), % at 7 µM; 330,000 compounds, 0.068% hits; AID 2052, 2009;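 active means response, share of CD8 T cells binding vesicles, and their 90th percentile fluorescence all below set limits, cut at about 80% in these data, passing the limit was not always enough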;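 further: values below 100% mean blocked vesicle binding to the CD8+ T cells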
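System: murine 2C transgenic CD8+ T lymphocytes; also added: QL9-loaded Drosophila micro-vesicles; times: binding 1.5 h at 37 °C; measured by: flow cytometry, PE anti-B7-1 (FL2) versus Alexa647 anti-CD8 (FL8), PFA-fixed; control set: Peptide-free naked vesicles (low) and QL9 vesicles with 0.7% DMSO vehicle (high)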
Myeloid diff 2 – induction of myeloid progenitor differentiation, primary screen, cell-based, flow cytometry, MLPCN library. 360,000 compounds, 1% hits. calls only at 10 µM. ER-HoxA9 myeloid progenitors, lysozyme-GFP differentiation. AID 624256, 2012;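 active means normalized GFP-positive differentiation at or above the plate's own cutoff, the solvent-only control mean plus 3 SD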;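 further: cells exposed to compound for four days before flow analysis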
Myeloid diff – inducers of myeloid progenitor differentiation, confirmation, cell-based, GFP/Mac1 flow cytometry, cherry pick 01; ER-HoxA9 myeloid progenitors, GFP/Mac1 double-positive flow; 2,300 compounds, 2% hits; shares compounds with Myeloid diff 2; calls only;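 active means share of green or green-and-red cells above 9 and 9% in run 1 or 4 and 3% in run 2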
GFP autofluor – compound fluorescence in myeloid differentiation counter-screen; AID 651707; shares compounds with Myeloid diff 2; 2,300 compounds, 7.4% hits; fluorescence response, % (concentration not given with the values); ER-HoxA9 myeloid progenitors, no estrogen, GFP autofluorescence flow cytometry; vehicle wells 0%, positive control 100%;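 active means over 5% cells positive for green fluorescent reporter, or over 2% positive for both it and APC stain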;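 further: range taken on the double positive population between DMSO and positive control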
Starred values were filed as active, the others as inactive; i = inactive; ? = inconclusive; nt = no result given; + = active, no number.

SMILES	CASP6 VEID inh	Vif inh	T cell HTS	Myeloid diff 2	Myeloid diff	GFP autofluor
CCCCN1CC(COCc2ccccc2)Oc2cccc(N3CCCC3)c2S1(=O)=O (centres undefined)	-3	1	nt	i	i	0
N#Cc1ccsc1NC(=O)CSc1ncn[nH]1	nt	2	585	i	nt	nt
c1ccc(COc2ncnc3c2ncn3CCCN2CCN(c3ncccn3)CC2)cc1	-2	-1	nt	i	i	0
Cc1noc(C)c1NC(=O)N(C)C[C@H]1Oc2c(NC(=O)c3ccc(-c4nccs4)cc3)cccc2C(=O)N([C@@H](C)CO)C[C@H]1C	1	nt	nt	nt	nt	nt
CO[C@H]1CN(C)C(=O)c2ccc(NC(=O)Nc3cc(F)ccc3F)cc2OC[C@@H](C)N(C(=O)c2cnccn2)C[C@@H]1C	1	nt	nt	nt	nt	nt
COc1cc(C)c(CN2CCCCC2CO)cc1C (centres undefined)	nt	-5	306	+	i	0
C=CCN1C=C/C(=C\C=C(C#N)C#N)c2ccccc21	2	-10	202	+	i	1
CC(C)(C)C(=O)Nc1cc(NC(=O)C(C)(C)C)cc(C(=O)NNC(=O)c2ccncc2)c1	2	-3	240	+	i	0
CCCCCCCCCc1conc1C(=O)CP(=O)(OC)OC	1	nt	nt	i	nt	nt
COc1ccc(C2CC(C(F)(F)F)n3nc(C(=O)O)c(Cl)c3N2)cc1OC (centres undefined)	nt	-8	682	i	i	0
CCCC(=O)Nc1nc2ccc(NC(=O)c3ccc(Br)o3)cc2s1	nt	3	208	+	i	0
CC(C)CN1C(=O)[C@@]2(c3ccc([N+](=O)[O-])cc3)CC(=O)N(CC3C4CC5CC(C4)CC3C5)[C@@H]2c2ccc(CO)cc21 (some centres undefined)	5	nt	nt	nt	nt	nt
COc1ccc2c3c(n(C)c2c1)[C@@H](CO)N(CC1CC1)CC31CN(Cc2ccc(F)cc2)C1	-2	nt	nt	nt	nt	nt
O=C(Nc1ccc(C(F)(F)F)cc1)N[C@H]1CC[C@H](CCn2cc(C3(O)CCCC3)nn2)O[C@H]1CO	1	nt	nt	nt	nt	nt
O=C(COc1ccc(-n2cnnn2)cc1)Nc1ccc(F)c(F)c1	2	9	337	i	i	0
O=C(NC1CCCCC1)C(Cc1ccccc1)NS(=O)(=O)c1cccs1 (centres undefined)	nt	5	482	i	i	1
CC(=O)N(C)C[C@H]1Oc2ncc(C#Cc3ccccc3)cc2C(=O)N([C@H](C)CO)C[C@H]1C	0	nt	nt	nt	nt	nt
Cc1cccc(/C=N/NC(=O)c2ccc(NC(=O)c3ccc(Cl)cc3)cc2)n1	5	0	268	+	i	2
COc1ccc(N2CCN(C(=O)c3ccc(NS(=O)(=O)c4cccc(F)c4)cc3)CC2)cc1	nt	?	370	i	i	1
O=C(NCCc1c[nH]c2ccccc12)/C(=C\c1cccnc1)NC(=O)c1ccccc1Br	2	-5	185	+	i	0
C[C@@H]1CN([C@H](C)CO)S(=O)(=O)c2ccc(C#CC(C)(C)O)cc2O[C@H]1CN(C)C	1	nt	nt	nt	nt	nt
Cc1cc(=O)oc2cc(OCc3ccc(S(=O)(=O)N4CCOCC4)cc3)ccc12	nt	1	422	+	i	0
CC(=O)N/N=C/c1cc(C(C)(C)C)cc(/C=N/NC(C)=O)c1O	nt	-7	225	+	i	0
CCCNC(=O)N1CC2(C1)CN(C(=O)COC)[C@H](CO)c1[nH]c3cc(OC)ccc3c12	1	nt	nt	nt	nt	nt
CCOc1ccc(-n2c(C)c(C(C)=O)c(C(C)=O)c2C)cc1	nt	-1	201	i	nt	nt
SMILES	CASP6 VEID inh	Vif inh	T cell HTS	Myeloid diff 2	Myeloid diff	GFP autofluor
N#CCCn1cnc2c(=S)nc[nH]c21	0	11	465	+	i	1
O=C(CN1C(=O)S/C(=C\c2ccccc2)C1=O)NNC(=O)c1ccccc1O	nt	nt	457	i	nt	nt
C[C@H]1CN([C@@H](C)CO)C(=O)c2cccc(NC(=O)c3cnccn3)c2O[C@H]1CN(C)C(=O)Nc1ccc(C(F)(F)F)cc1	0	nt	nt	nt	nt	nt
COC(=O)c1cc2c(=O)c3ccccc3oc2nc1/C=C/N(C)C	6	-11	178	+	+	1
CCc1ccc(C=C2SC(=S)N(CCCC(=O)Nc3ccc(C(=O)O)cc3)C2=O)cc1	4	nt	nt	i	i	0
COc1ccc(OCC(=O)OCCN2C(=O)c3ccccc3C2=O)cc1	nt	0	284	+	i	0
COc1ccc(C(=O)Nc2ccc3c(c2)C(=O)N(C)C[C@H](OC)[C@@H](C)CN[C@@H](C)CO3)cc1	1	nt	nt	nt	nt	nt
CCn1nc(C(=O)OCC(=O)Nc2nc(-c3ccc(OC)cc3)cs2)c2ccccc2c1=O	nt	18	587	+	i	0
Cc1nn(C)c(C)c1NC(=O)CSc1nnc(C)n1-c1ccccc1	-3	nt	323	+	i	0
CCCCn1nc(NC(=O)CCC)c2cc3cc(OC)ccc3nc21	0	-4	89	i	i	0
O=C(Nc1cccc(S(=O)(=O)N2CCCCCC2)c1)c1cncc(Br)c1	4	-23	328	i	i	0
CCOc1ccc(NCc2cc3c(C(C)(C)C)nn(-c4ccccc4)c3[nH]c2=O)cc1	-2	nt	481	i	nt	nt
CC(C)C(=O)Nc1cccc(S(=O)(=O)c2cccc(NC(=O)C(C)C)c2)c1	nt	-11	276	i	i	0
O=C(Cn1cccc1C(=O)c1ccccc1)NCc1cccs1	nt	-1	329	i	i	0
CCOc1cc(/C=C2\CN(C)C/C(=C\c3ccc(O)c(OCC)c3)C2=O)ccc1O	8	21	643	?	nt	nt
CCCC#Cc1cnc2c(c1)C(=O)N([C@H](C)CO)C[C@@H](C)[C@@H](CN(C)C(=O)CN1CCOCC1)O2	-1	nt	nt	nt	nt	nt
O=C(COc1ccc(S(=O)(=O)NC2CCCCC2)cc1Cl)Nc1ccc2c(c1)OCO2	nt	-15	370	i	nt	nt
CN1CCN(C(=O)C[C@@H]2CC[C@H]3[C@@H](COC[C@H](O)CN3C(=O)C3CC3)O2)CC1	0	nt	nt	nt	nt	nt
O=C(NCCCn1ccnc1)NC(C(F)(F)F)C(F)(F)F	nt	11	535	i	i	0
Cc1noc(C)c1C(=O)OCC(=O)Nc1ccccc1SCC#N	-2	7	624	+	i	57*
O=C(C[C@@H]1CC[C@H](NC(=O)Nc2cc(F)ccc2F)[C@@H](CO)O1)NCCCN1CCOCC1	-1	nt	nt	nt	nt	nt

Screening data deposited in PubChem by several laboratories.
